# According to ChEMBL document CHEMBL1821687, “Discovery, synthesis, and biological evaluation of novel SMN protein modulators” (J Med Chem, 2011):
# Calls of active or inactive are those of the source. No cut-off for these calls is given here.
# Key:
# Caco-2 [1] = assay: Apparent permeability from basolateral side to apical side of human Caco2 cells at 10 uM; assay type: ADME, cell-based; settings: caco-2, 10 µM
# Caco-2 [2] = assay: Apparent permeability from apical side to basolateral side of human Caco2 cells at 10 uM; assay type: ADME, cell-based; settings: caco-2, 10 µM
# Liver = assay: Half-life in mouse liver microsome at 1 uM; assay type: ADME; settings: microsomes
# [3] = molecular target: T1, Luciferin 4-monooxygenase (Luciola lateralis, UniProt Q01158); assay: Inhibition of fire fly luciferase; set-up: species or system Aquatica lateralis
# T1 sequence (Q01158 whole entry): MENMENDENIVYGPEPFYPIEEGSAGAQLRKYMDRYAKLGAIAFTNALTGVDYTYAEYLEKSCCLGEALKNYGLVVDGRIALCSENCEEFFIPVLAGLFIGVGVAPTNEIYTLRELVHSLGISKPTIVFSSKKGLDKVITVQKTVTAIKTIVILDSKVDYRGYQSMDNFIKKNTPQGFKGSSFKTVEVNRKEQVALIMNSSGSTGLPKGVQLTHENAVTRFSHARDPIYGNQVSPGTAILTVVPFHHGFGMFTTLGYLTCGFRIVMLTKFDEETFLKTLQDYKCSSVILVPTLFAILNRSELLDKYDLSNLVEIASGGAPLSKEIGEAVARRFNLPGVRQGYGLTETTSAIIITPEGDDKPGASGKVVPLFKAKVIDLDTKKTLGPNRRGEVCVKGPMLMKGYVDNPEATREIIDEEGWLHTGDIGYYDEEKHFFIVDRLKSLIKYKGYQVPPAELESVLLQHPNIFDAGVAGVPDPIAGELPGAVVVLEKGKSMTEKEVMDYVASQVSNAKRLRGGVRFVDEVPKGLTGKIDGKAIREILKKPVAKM
# [4] = molecular target: Survival motor neuron protein (Homo sapiens) (UniProt Q16637); assay: Activation of SMN expressed in HEK293 cells assessed as rate of induction by SMN2-promotor driven luciferase reporter gene assay relative to basal level; assay type: cell-based; set-up: concentration or dose not given beside the values
# Survival motor neuron protein (Homo sapiens), sequence (Q16637 whole entry): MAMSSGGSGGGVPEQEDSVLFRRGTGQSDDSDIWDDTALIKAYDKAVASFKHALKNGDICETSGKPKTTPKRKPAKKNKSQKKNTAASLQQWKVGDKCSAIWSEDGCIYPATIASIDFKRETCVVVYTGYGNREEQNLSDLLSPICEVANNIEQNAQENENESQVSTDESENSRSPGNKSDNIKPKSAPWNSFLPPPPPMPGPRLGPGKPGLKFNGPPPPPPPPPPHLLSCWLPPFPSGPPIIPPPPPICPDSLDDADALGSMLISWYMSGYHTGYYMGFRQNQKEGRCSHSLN
# Method in brief: (§1)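 HEK-293 cells stably carrying the SMN2 reporter construct, kept in DMEM with 10% FCS, glutamax, pyruvate, pen/strep and 200 µg/mL hygromycin, and assayed without hygromycin. 2,000 cells/well were plated and adhered overnight at 37 °C, 5% CO2. Compounds were added as a 7-point titration, 50 µM to 25 nM final, in 0.46% DMSO, for 30–36 h. OneGlo luminescence was normalized to 4.5 mM sodium butyrate (100%) and DMSO (0%).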
# [5] = molecular target: Survival motor neuron protein (Homo sapiens) (UniProt Q16637); assay: Activation of SMN expressed in HEK293 cells assessed as concentration required to reach 50% of maximum luciferase signal by SMN2-promotor driven luciferase reporter gene assay; assay type: cell-based; method in brief: as §1
# [6] = molecular target: Survival motor neuron protein (Homo sapiens) (UniProt Q16637); assay: Activation of SMN in human fibroblast cells obtained from type 1 SMA patients assessed as increase in SMN protein level by quantitative Western blot method; assay type: cell-based
# Method in brief: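 Type I SMA patient fibroblasts (3813 line) were seeded at 8,000 cells/cm2 24 h before dosing, with medium and compound renewed every 24 h for 72 h. Lysates (10 µg protein/lane) were immunoblotted for SMN (4f11 antibody) and α-tubulin. Band intensity was normalized to tubulin and expressed as fold over the DMSO control.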
# [7] = molecular target: Survival motor neuron protein (Homo sapiens) (UniProt Q16637); assay: Activation of SMN expressed in HEK293 cells by SMN2-promotor driven luciferase reporter gene assay; assay type: cell-based; method in brief: as §1
# [8] = Half-life in human serum; assay type: ADME, cell-free
# Brain [9] = assay: Drug level in Swiss albino mouse brain at 30 mg/kg, po after 2 hrs; assay type: ADME, organism-based; set-up: dose 30 mg/kg, route oral; settings: in vivo
# Method in brief: (§2)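 Male Swiss Albino mice received a single 30 mg/kg oral gavage dose. Compound levels were measured in plasma and brain over time, and PK parameters were derived from the concentration–time data.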
# Brain [10] = assay: Drug level in Swiss albino mouse brain at 30 mg/kg, po after 1 hr; assay type: ADME, organism-based; set-up: dose 30 mg/kg, route oral; settings: in vivo; method in brief: as §2
# Brain [11] = assay: Drug level in Swiss albino mouse brain at 30 mg/kg, po after 0.5 hr; assay type: ADME, organism-based; set-up: dose 30 mg/kg, route oral; settings: in vivo; method in brief: as §2
# Brain [12] = assay: Drug level in Swiss albino mouse brain at 30 mg/kg, po after 0.25 hr; assay type: ADME, organism-based; set-up: dose 30 mg/kg, route oral; settings: in vivo; method in brief: as §2
# Brain [13] = assay: Drug level in Swiss albino mouse brain at 30 mg/kg, po after 0.083 hr; assay type: ADME, organism-based; set-up: dose 30 mg/kg, route oral; settings: in vivo
# [14] = Plasma concentration in Swiss albino mouse at 30 mg/kg, po after 24 hrs; assay type: ADME, organism-based; set-up: dose 30 mg/kg, route oral; method in brief: as §2
# [15] = Plasma concentration in Swiss albino mouse at 30 mg/kg, po after 12 hrs; assay type: ADME, organism-based; set-up: dose 30 mg/kg, route oral; method in brief: as §2
# [16] = Plasma concentration in Swiss albino mouse at 30 mg/kg, po after 8 hrs; assay type: ADME, organism-based; set-up: dose 30 mg/kg, route oral; method in brief: as §2
# [17] = Plasma concentration in Swiss albino mouse at 30 mg/kg, po after 4 hrs; assay type: ADME, organism-based; set-up: dose 30 mg/kg, route oral; method in brief: as §2
# [18] = Plasma concentration in Swiss albino mouse at 30 mg/kg, po after 2 hrs; assay type: ADME, organism-based; set-up: dose 30 mg/kg, route oral; method in brief: as §2
# [19] = Plasma concentration in Swiss albino mouse at 30 mg/kg, po after 1 hr; assay type: ADME, organism-based; set-up: dose 30 mg/kg, route oral; method in brief: as §2
# [20] = Plasma concentration in Swiss albino mouse at 30 mg/kg, po after 0.5 hrs; assay type: ADME, organism-based; set-up: dose 30 mg/kg, route oral; method in brief: as §2
# [21] = Plasma concentration in Swiss albino mouse at 30 mg/kg, po after 0.25 hrs; assay type: ADME, organism-based; set-up: dose 30 mg/kg, route oral; method in brief: as §2
# [22] = Plasma concentration in Swiss albino mouse at 30 mg/kg, po after 0.083 hrs; assay type: ADME, organism-based; set-up: dose 30 mg/kg, route oral
# [23] = Ratio of AUC in brain to AUC in plasma in Swiss albino mouse at 30 mg/kg, po; assay type: ADME, organism-based; set-up: dose 30 mg/kg, route oral; settings: brain and plasma
# Method in brief: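 Single oral gavage dose of 30 mg/kg given to male Swiss Albino mice; compound concentrations measured in both plasma and brain, from which brain and plasma exposure parameters were derived; animals observed for behavioural disturbance throughout the study.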
# Brain [24] = assay: AUC (infinity) in brain of Swiss albino mouse at 30 mg/kg, po; assay type: ADME, organism-based; set-up: time infinity, dose 30 mg/kg, route oral; settings: in vivo; method in brief: as §2
# Brain [25] = assay: AUClast in brain of Swiss albino mouse at 30 mg/kg, po; assay type: ADME, organism-based; set-up: time 0 - last, dose 30 mg/kg, route oral; settings: in vivo; method in brief: as §2
# Brain [26] = assay: Half-life in brain of Swiss albino mouse at 30 mg/kg, po; assay type: ADME, organism-based; set-up: dose 30 mg/kg, route oral; settings: in vivo; method in brief: as §2
# Brain [27] = assay: Cmax in brain of Swiss albino mouse at 30 mg/kg, po; assay type: ADME, organism-based; set-up: dose 30 mg/kg, route oral; settings: in vivo; method in brief: as §2
# Plasma [28] = assay: AUClast in plasma of Swiss albino mouse at 30 mg/kg, po; assay type: ADME, organism-based; set-up: time 0 - last, dose 30 mg/kg, route oral; settings: in vivo; method in brief: as §2
# Plasma [29] = assay: AUC (infinity) in plasma of Swiss albino mouse at 30 mg/kg, po; assay type: ADME, organism-based; set-up: dose 30 mg/kg, route oral, time infinity; settings: in vivo; method in brief: as §2
# Plasma [30] = assay: Half-life in plasma of Swiss albino mouse at 30 mg/kg, po; assay type: ADME, organism-based; set-up: dose 30 mg/kg, route oral; settings: in vivo; method in brief: as §2
# Plasma [31] = assay: Cmax in plasma of Swiss albino mouse at 30 mg/kg, po; assay type: ADME, organism-based; set-up: dose 30 mg/kg, route oral; settings: in vivo; method in brief: as §2
# Brain [32] = assay: Drug level in Swiss albino mouse brain at 30 mg/kg, po after 24 hrs; assay type: ADME, organism-based; set-up: dose 30 mg/kg, route oral; settings: in vivo; method in brief: as §2
# Brain [33] = assay: Drug level in Swiss albino mouse brain at 30 mg/kg, po after 12 hrs; assay type: ADME, organism-based; set-up: dose 30 mg/kg, route oral; settings: in vivo; method in brief: as §2
# Brain [34] = assay: Drug level in Swiss albino mouse brain at 30 mg/kg, po after 8 hrs; assay type: ADME, organism-based; set-up: dose 30 mg/kg, route oral; settings: in vivo; method in brief: as §2
# Brain [35] = assay: Drug level in Swiss albino mouse brain at 30 mg/kg, po after 4 hrs; assay type: ADME, organism-based; set-up: dose 30 mg/kg, route oral; settings: in vivo; method in brief: as §2
smiles,measurement,setting,value
CSc1ccc(-c2cnc(N3CCC(C(N)=O)CC3)s2)cc1,Papp,Caco-2 [1],0.2 ×10⁻⁶ cm/s
same,Papp,Caco-2 [2],1.6 ×10⁻⁶ cm/s
same,t1/2,Liver,2 min
same,IC50,[3]; read-out: IC50,40 µM
same,Activity,[4],576%
same,Activity,[5],0.031 µM
NC(=O)C1CCN(c2nc(-c3ccc(Br)cc3)cs2)CC1,Papp,Caco-2 [1],12.1 ×10⁻⁶ cm/s
same,Papp,Caco-2 [2],30.7 ×10⁻⁶ cm/s
same,t1/2,Liver,12 min
same,IC50,[3],Not Active
same,Activity,[6],Dose-dependent effect
same,Activity,[4],268%
same,Activity,[5],1.22 µM
same,Activity,[7],Active
NC(=O)C1CCN(c2nnc(-c3ccc4c(c3)OCCCO4)s2)CC1,Papp,Caco-2 [1],51.2 ×10⁻⁶ cm/s
same,Papp,Caco-2 [2],21.2 ×10⁻⁶ cm/s
same,t1/2,Liver,> 60 min
same,IC50,[3]; read-out: IC50,3.2 µM
same,Activity,[4],257%
same,Activity,[5],0.122 µM
Cc1ccc(-c2cnc(N3CCC(C(N)=O)CC3)s2)cc1,t1/2,Liver,7 min
same,IC50,[3]; read-out: IC50,6.4 µM
same,Activity,[4],609%
same,Activity,[5],0.077 µM
O=C(O)C1CCN(c2nc(-c3ccc(Br)cc3)cs2)CC1,Papp,Caco-2 [1],12 ×10⁻⁶ cm/s
same,Papp,Caco-2 [2],32.6 ×10⁻⁶ cm/s
same,IC50,[3]; read-out: IC50,1.6 µM
same,Activity,[4],554%
same,Activity,[5],4.87 µM
CCCC(=O)[O-].[Na+] [SODIUM BUTYRATE],half-life,[8],6 min
O=C(Nc1ccccc1)C1CCN(c2ncc(-c3ccc4c(c3)OCCCO4)s2)CC1,t1/2,Liver,< 15 min
same,IC50,[3]; read-out: IC50,4 µM
same,Activity,[4],353%
same,Activity,[5],0.049 µM
O=C([O-])CCCc1ccccc1.[Na+] [SODIUM PHENYLBUTYRATE],half-life,[8],90 min
CC(C)Oc1cccc(-c2ccnc(N3CCC(C(N)=O)CC3)n2)c1,Papp,Caco-2 [1],17.3 ×10⁻⁶ cm/s
same,Papp,Caco-2 [2],40.1 ×10⁻⁶ cm/s
same,t1/2,Liver,18 min
same,IC50,[3]; read-out: IC50,10 µM
same,Activity,[4],298%
same,Activity,[5],0.154 µM
CC(C)Oc1cccc(-c2cnc(N3CCC(C(N)=O)CC3)s2)c1,Drug uptake,Brain [9],0.23 µmol/kg
same,Drug uptake,Brain [10],0.6 µmol/kg
same,Drug uptake,Brain [11],0.4 µmol/kg
same,Drug uptake,Brain [12],0.31 µmol/kg
same,Drug uptake,Brain [13],1.28 µmol/kg
same,concentration at 24 h,[14],60 nM
same,concentration at 12 h,[15],19 nM
same,concentration at 8 h,[16],25 nM
same,concentration at 4 h,[17],2.8 nM
same,concentration at 2 h,[18],600 nM
same,concentration at 1 h,[19],1270 nM
same,concentration at 0.5 h,[20],1200 nM
same,concentration at 0.25 h,[21],1200 nM
same,concentration at 0.083 h,[22],3720 nM
same,Papp,Caco-2 [1],0.3 ×10⁻⁶ cm/s
same,Papp,Caco-2 [2],6.1 ×10⁻⁶ cm/s
same,t1/2,Liver,30 min
same,IC50,[3]; read-out: IC50,0.8 µM
same,Activity,[4],709%
same,Activity,[5],0.077 µM
same,Kp,[23],0.29
same,AUC,Brain [24],607 ng·h/mL
same,AUClast,Brain [25],546 ng·h/mL
same,t1/2,Brain [26],326 min
same,Cmax,Brain [27],1.28 µmol/kg
same,AUClast,Plasma [28],1857 ng·h/mL
same,AUC,Plasma [29],1429 ng·h/mL
same,t1/2,Plasma [30],347 min
same,Cmax,Plasma [31],3720 nM
same,Drug uptake,Brain [32],0.023 µmol/kg
same,Drug uptake,Brain [33],0 µmol/kg
same,Drug uptake,Brain [34],0 µmol/kg
same,Drug uptake,Brain [35],0.083 µmol/kg
